Experimental findings from ChEMBL document CHEMBL3992522, “Antileishmanial Activity of Pyrazolopyridine Derivatives and Their Potential as an Adjunct Therapy with Miltefosine” (J Med Chem, 2017) are described below.

What all share (type): functional
The subject of assay [1] is Leishmania donovani. Nature of the assay: Antileishmanial activity against Leishmania donovani MHOM/IN/80/DD8 amastigote forms harboring luciferase gene infected in mouse J774 cells at 50 uM after 72 hrs by Steady-Glo reagent based luminescence assay relative to control. Summed up: (§1)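 Stationary-phase luciferase-expressing Dd8 promastigotes infected into J774 macrophages (4×10^4/mL seeded, 24 h, 37 °C, 5% CO2) at 1:8 macrophage:parasite for 24 h. Non-internalised parasites washed off. Compounds added at 50 and 25 µM in RPMI/10% FBS for 72 h. Lysis with Steady-Glo luciferin reagent plus PBS, luminescence read. Inhibition relative to untreated infected controls.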

For assay [2], the system named is Leishmania donovani. Nature of the assay: Antileishmanial activity against Leishmania donovani MHOM/IN/80/DD8 promastigote forms harboring luciferase gene at 25 uM after 72 hrs by Steady-Glo reagent based luminescence assay relative to control. The note with it: MHOM/IN/80/DD8, 72 h, read-out: GI. In a few lines: (§2)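 Exponential-phase Dd8-Luc promastigotes at 1×10^6/mL in M199 with 10% FBS, 24 °C, given 50 and 25 µM for 72 h. Vehicle 0.1% DMSO. Steady-Glo added 1:1, luminescence (RLU) read. IC50 from four-parameter Hill regression, derived only where inhibition exceeded 90%. Means of at least three independent experiments.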

Assay [3] deals with Leishmania donovani. The assay is described as follows: Antileishmanial activity against Leishmania donovani MHOM/IN/80/DD8 promastigote forms harboring luciferase gene at 50 uM after 72 hrs by Steady-Glo reagent based luminescence assay relative to control. The note with it: MHOM/IN/80/DD8, 72 h, read-out: GI. In a few lines: as §2
In assay [4] the test system is Leishmania donovani. Nature of the assay: Antileishmanial activity against Leishmania donovani MHOM/IN/80/DD8 amastigote forms harboring luciferase gene infected in mouse J774 cells at 25 uM after 72 hrs by Steady-Glo reagent based luminescence assay relative to control. Summed up: as §1

Active and inactive are the calls of the source. The rule behind the calls is not given here.

As for `COc1ccc(-c2c3c(nc4c2c(-c2c[nH]c5ccccc25)nn4-c2ccc(Cl)cc2)-c2ccccc2C3=O)cc1`, the “growth inhibition (GI)” value in the assay on Leishmania donovani [1] and with Leishmania donovani [4] was “inactive” throughout. Besides, the inhibition of growth at 25 µM with Leishmania donovani [2] was found to be 27.5%. Also, in the assay with Leishmania donovani [3], the inhibition of growth at 50 µM was 33.4%.
For the molecule `COc1ccc(C2C3=C(Nc4c2c(-c2c[nH]c5ccccc25)nn4-c2ccc(Cl)cc2)c2ccccc2C3=O)c(OC)c1OC` (configuration not stated), the “growth inhibition (GI)” value in the assay on Leishmania donovani [1] and with Leishmania donovani [4] was “inactive” throughout. Also, the inhibition of growth at 25 µM with Leishmania donovani [2] stood at 64.2%. In the assay with Leishmania donovani [3], the inhibition of growth at 50 µM came out at 67.4%.
Turning to `COc1ccc(-c2c3c(nc4c2c(-c2c[nH]c5ccccc25)nn4-c2ccc(Cl)cc2)-c2ccccc2C3=O)c(OC)c1OC`, the “growth inhibition (GI)” value in the assay on Leishmania donovani [1] and in the assay with Leishmania donovani [4] was “inactive” in each case. The inhibition of growth at 25 µM with Leishmania donovani [2] is 52.6%. For the same molecule, in the assay on Leishmania donovani [3], the inhibition of growth at 50 µM stood at 63.4%.
